Paper PMC12130796 (Clinical Cancer Research, 2025)
Where two headings read alike, the source gives them in different places.

What was measured:
[1] = system: patients with AOGCT; conditions: case report, one patient with AOGCT, cited from earlier work
[2] = Plasma pharmacokinetics of paclitaxel and metabolites; format: in vivo, human
[3] = system: AOGCT KGN cells; conditions: read-out: EC50, inhibition of proliferation; KGN cells in vitro; cited from earlier work
[4] = Plasma pharmacokinetics of nilotinib in the combination; format: in vivo; conditions: human, oral, Mean nilotinib AUC(0–24hours)
[5] = cited from earlier work
[6] = system: OATP1B2; conditions: via inhibition of OATP1B2 in dorsal root ganglia cells; cited from earlier work
[7] = system: CYP2C8; conditions: cited from earlier work
[8] = system: patients with relapsed ovarian sex cord–stromal tumors; conditions: weekly paclitaxel monotherapy, phase 2 arm, 32 patients (84% AOGCT); cited from earlier work
[9] = system: E-cadherin, vimentin; assay: EMT immunofluorescence assay in tumor biopsies, log10; format: in vivo, human; conditions: single-agent paclitaxel, C1D2 biopsies
[10] = system: serine 10-phosphorylated histone H3 (pHH3); assay: pHH3 quantitative immunofluorescence; format: in vivo, human; conditions: C1D2 biopsies (after paclitaxel alone) relative to baseline, P = 0.0031
Method in brief: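 Adult patients with solid tumours received IV test taxane on days 1, 8 and 15 of 28-day cycles, with oral kinase inhibitor started C1D3 during dose expansion. 18-gauge core biopsies were taken at baseline, C1D2 and C1D28, snap-frozen, thawed in neutral buffered formalin, paraffin-embedded and cut at 5 micron for quantitative IFA. Per-patient means were compared by unpaired t test assuming unequal variances.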

Cc1ccc(NC(=O)c2ccc(CN3CCN(C)CC3)cc2)cc1Nc1nccc(-c2cccnc2)n1 [Imatinib]
Duration of stable disease ([1]; ref 36): over 16 months | Duration of stable disease ([1]; ref 37): 12 months

Cc1cn(-c2cc(NC(=O)c3ccc(C)c(Nc4nccc(-c5cccnc5)n4)c3)cc(C(F)(F)F)c2)cn1 [nilotinib]
Effect of nilotinib coadministration on plasma paclitaxel exposures ([2]; day 8 vs day 1, DL2 vs DL3): does not modulate plasma paclitaxel exposures | EC50 [3]: 13.1 µM | AUC(0-t) ([4]; day 8, DL2 (300 mg nilotinib twice daily, 80 mg/m^2 paclitaxel)): 51.2 µM·h | AUC(0-t) ([4]; day 8, DL3 (400 mg nilotinib twice daily, 80 mg/m^2 paclitaxel)): 90.4 µM·h | Published mean AUC(0–24hours) ([5]; nilotinib monotherapy): 3,848 ± 1,116 μmol/L × minutes | Cmax ([5]; read-out: Clinical Cmax, 300 mg twice-daily dosing): ~2000 nM | Effect on paclitaxel-induced peripheral neuropathy [6]: attenuates paclitaxel-induced peripheral neuropathy | Effect on CYP2C8-mediated 6α-hydroxypaclitaxel formation [7]: inhibits

CC(=O)O[C@H]1C(=O)[C@@]2(C)[C@H]([C@H](OC(=O)c3ccccc3)[C@]3(O)C[C@H](OC(=O)[C@H](O)[C@@H](NC(=O)c4ccccc4)c4ccccc4)C(C)=C1C3(C)C)[C@]1(OC(C)=O)CO[C@@H]1C[C@@H]2O [paclitaxel]
Progression-free survival [8]: 14.7 months | Dose proportionality of plasma concentrations ([2]; across the two doses tested (60 and 80 mg/m^2)): dose-proportional | Change in tumor EMT phenotype [9]: no obvious biologically relevant changes in EMT phenotype | Change in mitotic arrest marker pHH3 [10]: significant increase
